An excerpt weighted towards active compounds, which were near 1.5% of everything screened.
NR1D1 modulator = modulators of human Rev-erb alpha DNA binding; Rev-erbα–FITC-DNA binding, fluorescence polarization, 90 min; activity, % at 10 µM; 0.79% of 370,000 active;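 active = activity above about 14%, limit read from the data; passing the limit was not always enough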;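 note: 0% = DMSO wells with 35 nM protein and 100% = DMSO wells with 750 nM protein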
NR2E3 ag-1 = agonists of human NR2E3 nuclear receptor; inhibition of corepressor binding, % at 3.98 µM; CHO-S Gal4-NCOR/VP16-NR2E3 two-hybrid, luciferase; AID 602229; Q9Y5X4; 0.35% of 360,000 active;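 active = inhibition above the mean of all tested compounds plus 3 SD, cut at about 70% in these data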;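 note: 0% = DMSO with NR2E3 transfected cells and 100% = cells lacking NR2E3 construct; higher means lower luciferase signal from less NR2E3 corepressor binding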
Target sequence (Q9Y5X4 whole entry, looked up, the tested form may be a part): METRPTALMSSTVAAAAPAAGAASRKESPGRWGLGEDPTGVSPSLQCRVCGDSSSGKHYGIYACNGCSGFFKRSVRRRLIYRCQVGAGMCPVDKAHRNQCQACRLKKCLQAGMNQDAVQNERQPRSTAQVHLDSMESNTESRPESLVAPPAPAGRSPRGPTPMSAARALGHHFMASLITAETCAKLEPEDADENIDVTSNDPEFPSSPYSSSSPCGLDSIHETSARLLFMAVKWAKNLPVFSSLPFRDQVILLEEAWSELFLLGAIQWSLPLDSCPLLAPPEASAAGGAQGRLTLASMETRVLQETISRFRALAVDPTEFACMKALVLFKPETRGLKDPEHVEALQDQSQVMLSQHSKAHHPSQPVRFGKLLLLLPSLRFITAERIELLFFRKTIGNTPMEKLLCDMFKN
PG9 binder = binds the HIV-1 gp120 antibody PG9; 0.43% of 360,000 active; TR-FRET gp120-PG9 antibody binding; inhibition, % at 6.7 µM; AID 624416; in the data active = inhibition above about 8.5%
NR2E3 ag-2 = NR2E3 (human) agonism; Q9Y5X4; GST-NR2E3/biotin-RetCOR TR-FRET, 1536-well; inhibition of corepressor binding, % at 4.78 µM; 0.12% of 320,000 active;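 active = percent inhibition above the cutoff of mean plus 3 SD of all tested compounds, set per screening campaign, cut at about 20% in these data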;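 note: 0% = DMSO wells and 100% = biotin wells as full block of FRET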
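system = GST-tagged NR2E3 plus biotinylated RetCOR corepressor | input = 1.35 nM GST-NR2E3 | also added = 7 nM biotin-RetCOR | schedule = 5 h incubation at 4 °C | measured by = TR-FRET with europium anti-GST and streptavidin-D2, 340 nm excitation | read-out = percent loss of FRET ratio relative to control wells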
PG9 binder conf = PG9 antibody binding, confirmed; shares compounds with PG9 binder; TR-FRET PG9 antibody binding, biochemical; inhibition, % at 6.7 µM; 90% of 1,500 active; AID 651571; in the data active = inhibition above about 9%
PGV04 Ab binding = counter-screen for PG9 binders: binding control antibody PGV04. 95% of 1,500 active. AID 651604. inhibition, % at 6.7 µM. shares compounds with PG9 binder. TR-FRET PGV04 antibody-gp120 binding, biochemical; in the data active = inhibition above about 9.5%
PG9 bind DR = small molecules binding HIV-1 gp120 antibody PG9. shares compounds with PG9 binder. TR-FRET PG9 antibody-gp120 binding inhibition. IC50, µM. 95 tested, under 10 active; in the data active = IC50 below about 10 µM
PGV04 binding DR = counter-screen for PG9 binders: binding to control antibody PGV04; shares compounds with PG9 binder; TR-FRET binding to control antibody PGV04; IC50, µM; 20% of 95 active
PG126 binding DR = binds control antibody PG126 in PG9 counter-screen | shares compounds with PG9 binder | TR-FRET binding to antibody PG126, counterscreen | IC50, µM | 20% of 95 active | AID 651939
Rev-erbA confirm = confirmation of modulators of human Rev-erb alpha DNA binding; AID 1259319; shares compounds with NR1D1 modulator; 61% of 3,000 active; Rev-erb alpha FITC-DNA binding, fluorescence polarization, 90 min; activation, % at 25 µM;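 active = activation at or above a set limit, or at least 3 SD above the negative control mean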;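 note: 0% = 35 nM protein with DMSO and 100% = 750 nM protein high control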
RORg DNA counter = RORgamma DNA-binding activity, dose-response counter-screen | 8% of 910 active | IC50, µM | AID 1259320 | purified RORgamma protein-FITC-DNA binding, fluorescence polarization | shares compounds with NR1D1 modulator;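 active = Compounds whose fitted half-maximal concentration for disrupting protein-DNA binding is below 10 micromolar; the record names Rev-erb in its text, so the target is in doubt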
Numbers without * were called inactive; i = inactive; . = not tested or not shown. Cut-off read from the data, not from the text of the source, unless noted: active = IC50 below about 9 µM; inactive = the rest.

SMILES | NR1D1 modulator | NR2E3 ag-1 | PG9 binder | NR2E3 ag-2 | PG9 binder conf | PGV04 Ab binding | Rev-erbA confirm | others
COC(=O)C[C@H]1CC[C@@H]2[C@H](COc3ccc(NC(=O)c4cccc(Cl)c4)cc3C(=O)N2C)O1 | 2 | . | . | . | . | . | .
COc1cccc(-c2ccc(C#N)c(SCC(=O)NCCc3cccc(Cl)c3)n2)c1 | 34* | 0 | 22* | 13 | 24* | 43* | 23*
Cc1cccc(NC(=O)c2sc(NC(=O)COc3ccccc3)c(C#N)c2C)c1C | 10 | -18 | 1 | 2 | . | . | .
O=C(NCc1cccc2ccccc12)C1CCCN(c2nc3ccccc3o2)C1 (stereo not given) | -1 | . | . | . | . | . | .
Cn1ccc2ccc(-c3ccc4c(c3)[C@]3(CCC[C@@H](OCc5ccccc5)[C@@H]3NC(=O)CCc3ccccc3)C(=O)N4Cc3ccccc3)cc21 | 3 | . | . | . | . | . | .
CCOc1ccccc1CNC(=O)C1CCN(c2nnc(C)c3c(C)n(-c4ccc(C)cc4)nc23)CC1 | 44* | 18 | 9.3* | -14 | 12* | 33* | 34* | RORg DNA counter=>40
CCSc1nc2sc3c(c2c(=O)[nH]1)CC(C)(CC)OC3 (stereo not given) | -1 | 8 | 0 | -3 | . | . | .
O=C(COC(=O)c1ccc(F)c(S(=O)(=O)N2CCOCC2)c1)c1ccc(Cl)cc1 | 0 | -13 | -1 | 3 | . | . | .
c1ccc2nc(-c3ccc(N4CCOCC4)cc3)ccc2c1 | 90* | -73 | 39* | 10 | 45* | 42* | 64* | PG9 bind DR=>67;PGV04 binding DR=3.7*;PG126 binding DR=4.2*;RORg DNA counter=>40
COC(=O)[C@]12C[C@H](CC(=O)NCc3ccccc3)C(=O)N(Cc3cccc4ccccc34)C1=C[C@H](C1CCCC1)O[C@@H]2C | 0 | . | . | . | . | . | .
Cc1ccc(-n2nnnc2SCC(=O)c2ccc3c(c2)NC(=O)CO3)c(C)c1 | 25* | -1 | 13* | 1 | 11* | 30* | 24*
CCn1cc(CNC(=O)c2cc(COc3ccc(F)cc3Cl)on2)cn1 | 4 | -1 | -2 | 3 | . | . | .
Cc1ccc(NC(=O)CN(C)C(=O)COc2ncnc3ccc(Br)cc23)cc1 | 21* | -22 | 21* | 0 | 9.1* | 8 | 17* | PG9 bind DR=i;PGV04 binding DR=i;PG126 binding DR=i
COc1ccc(NC(=O)CSc2nnc(-c3cccs3)n2-c2ccccc2)cc1 | 25* | -7 | 22* | -193 | 33* | 57* | 21*
NS(=O)(=O)c1ccc(Nc2ccc([N+](=O)[O-])c3nonc23)cc1 | 27* | -14 | -7 | -1 | . | . | 17
O=C(COc1ccc2ccccc2c1Br)NNC(=O)Nc1ccccc1 | 281* | -9 | 37* | -61 | 41* | 48* | 381* | RORg DNA counter=4*
COc1ccccc1NC(=O)c1sc2ncn(Cc3cccc4ccccc34)c(=O)c2c1C | 117* | -26 | 13* | 0 | 11* | 24* | 49* | RORg DNA counter=i
CC(=O)c1sc(NC(=O)c2cc(=O)c3ccccc3o2)nc1C | 1 | -42 | -3 | 4 | . | . | .
CC(C)C[C@H](NC1(C(=O)NC2CCCCC2)CCCCC1)C(=O)NCCc1c[nH]c2ccccc12 | 5 | . | . | . | . | . | .
O=C(O)C(O)[C@H](O)[C@H](O)[C@H](O)[C@H](O)CO (stereo not given in full) | 8 | . | . | . | . | . | .
CCCn1c(=O)c(-c2nc3ccccc3[nH]2)c(O)c2ccccc21 | 26* | 16 | 50* | 0 | 62* | 71* | -4
Cc1ccc2[nH]c(=O)c(COC(=O)c3cccs3)cc2c1 | 33* | -39 | 18* | 18 | 50* | 66* | 21*
Cc1ccc(NC(=O)c2ccc3nsnc3c2)c(Cl)c1 | 27* | -155 | -4 | -6 | . | . | 16
CCOC(=O)c1cccc2c(=O)c(C(=O)c3ccc(Cl)cc3)c(C(=O)OC)[nH]c12 | 50* | -4 | 21* | 0 | 11* | 19* | 37* | RORg DNA counter=>40
Cc1ccc(OCC(=O)Nc2ccc(S(=O)(=O)Nc3ccccn3)cc2)cc1C | 29* | -6 | 50* | 14 | 41* | 45* | 22*
SMILES | NR1D1 modulator | NR2E3 ag-1 | PG9 binder | NR2E3 ag-2 | PG9 binder conf | PGV04 Ab binding | Rev-erbA confirm | others
Cc1nc(SCC(=O)Nc2ccc3c(c2)OCCO3)c2oc3ccccc3c2n1 | 294* | -3 | 33* | 8 | 38* | 24* | 302* | PG9 bind DR=i;PGV04 binding DR=i;PG126 binding DR=i
COCCOC1CCN(C(=O)c2cc(COc3ccc(-n4cncn4)cc3)on2)CC1 | -5 | 14 | 1 | 4 | . | . | .
N#Cc1ccc(CSc2nnc(NC(=O)c3ccc4ncsc4c3)s2)cc1 | 60* | -27 | 32* | i | 30* | 48* | 23*
O=C(NCCC1=CCCCC1)c1ccc2c(c1)N(Cc1ccccc1)C(=O)CS2 | -6 | -21 | -3 | 2 | . | . | .
COc1ccccc1CNC(=O)COC(=O)c1cccnc1SCC(=O)NCc1ccccc1OC | 47* | -17 | 19* | 10 | 29* | 43* | 31* | RORg DNA counter=>40
O=C(c1cc2cc(Cl)ccc2[nH]1)N1CCN(c2ccccn2)CC1 | 51* | -12 | 27* | -3 | 7 | 23* | 41* | RORg DNA counter=5.4*
CCOC(=O)CC[C@H]1CC[C@]2(CCCN(C(=O)c3ccno3)C2)O1 | 3 | . | . | . | . | . | .
COc1ccc(NC(=O)CSc2nc3cccnc3n2C)cc1 | -3 | 10 | 1 | -3 | . | . | .
COc1ccc(-c2nc(NC(=O)c3ccc(OCC(=O)Nc4ccc(F)cc4)c(OC)c3)sc2C)cc1 | 180* | -29 | 81* | 10 | 69* | 82* | 154* | RORg DNA counter=i
Cc1ccc2cc(C#N)c(SCC(=O)NNC(=O)Cc3ccccc3)nc2c1 | 52* | 0 | 20* | . | 38* | 41* | 44* | RORg DNA counter=>40
O=C(OCc1cn(Cc2cc(F)ccc2F)nn1)N1CCOCC1 | 7 | . | . | . | . | . | .
Cn1c(-c2ccc(C(C)(C)C)cc2)n[nH]c1=S | -2 | -38 | 1 | -1 | . | . | .
COc1ccc(S[C@]2(C(=O)N(C)C)CC(=O)N(c3ccccc3)[C@@H]2c2ccc(OC)cc2)cc1 | 6 | . | . | . | . | . | .
CSc1nc(-c2ccc(Cl)cc2)c(C#N)c(=O)[nH]1 | -4 | -27 | 4 | 12 | . | . | .
CC(C)N1CCCCC(NC(=O)COCc2ccccc2)C1=O (stereo not given) | 1 | . | . | . | . | . | .
CCOc1ccc(C(=O)OCC(=O)Nc2cc(C)on2)cc1OCC | 58* | 24 | 22* | 3 | 4 | 16* | 31*
COc1ccc(C)c2sc(=NC(=O)c3ccccc3)n(C)c12 | 58* | -86 | 12* | 2 | 8 | 10* | 2
Cc1ccc2nc(SCC(=O)NCc3ccco3)c(C#N)cc2c1 | -3 | -79 | 13* | 11 | 11* | 18* | .
